Results from article PMC6810844 (Cellular and molecular life sciences : CMLS, 2019).

Key:
BoSGBPMLG-A = biological target: T1, BoSGBPMLG-A (Bacteroides ovatus, UniProt A0AAN3A7L1); assay: isothermal titration calorimetry; type: binding; conditions: 50 mM sodium phosphate pH 7.0, 25 °C
T1 sequence (A0AAN3A7L1 23-558): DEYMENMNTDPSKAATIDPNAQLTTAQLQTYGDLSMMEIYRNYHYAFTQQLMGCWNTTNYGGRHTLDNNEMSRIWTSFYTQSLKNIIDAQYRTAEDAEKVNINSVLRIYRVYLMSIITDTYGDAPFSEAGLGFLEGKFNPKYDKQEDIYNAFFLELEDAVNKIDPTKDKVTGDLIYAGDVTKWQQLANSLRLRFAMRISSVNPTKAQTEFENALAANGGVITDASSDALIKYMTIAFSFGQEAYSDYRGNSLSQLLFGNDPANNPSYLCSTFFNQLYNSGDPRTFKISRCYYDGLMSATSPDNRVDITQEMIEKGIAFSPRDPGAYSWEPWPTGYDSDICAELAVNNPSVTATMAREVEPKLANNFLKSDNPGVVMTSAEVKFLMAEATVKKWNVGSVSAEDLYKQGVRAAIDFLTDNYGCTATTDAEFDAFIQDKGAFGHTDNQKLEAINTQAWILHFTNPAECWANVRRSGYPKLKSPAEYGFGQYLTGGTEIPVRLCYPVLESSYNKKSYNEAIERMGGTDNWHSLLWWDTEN
In short: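 Recombinant His6-tagged protein was expressed in E. coli BL21(DE3), Ni-IMAC purified, and exchanged into 50 mM sodium phosphate pH 7.0. In the cell: 20–100 µM protein at 25 °C, stirred at 280 rpm. Injections: 2 µL, then 24 × 10 µL of 2.5–4.0 mg/mL polysaccharide or 1–2 mM oligosaccharide. Heat recorded. Molar polysaccharide Ka assumed a hexasaccharide motif for MLG and a Glc8-backbone motif for XyG.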

BoSGBPMLG-B = biological target: T2, BoSGBPMLG-B (Bacteroides ovatus, UniProt A0ABU3IRL2); assay: isothermal titration calorimetry; type: binding; conditions: 50 mM sodium phosphate pH 7.0, 25 °C; n fixed at 1
T2 sequence (A0ABU3IRL2 22-420): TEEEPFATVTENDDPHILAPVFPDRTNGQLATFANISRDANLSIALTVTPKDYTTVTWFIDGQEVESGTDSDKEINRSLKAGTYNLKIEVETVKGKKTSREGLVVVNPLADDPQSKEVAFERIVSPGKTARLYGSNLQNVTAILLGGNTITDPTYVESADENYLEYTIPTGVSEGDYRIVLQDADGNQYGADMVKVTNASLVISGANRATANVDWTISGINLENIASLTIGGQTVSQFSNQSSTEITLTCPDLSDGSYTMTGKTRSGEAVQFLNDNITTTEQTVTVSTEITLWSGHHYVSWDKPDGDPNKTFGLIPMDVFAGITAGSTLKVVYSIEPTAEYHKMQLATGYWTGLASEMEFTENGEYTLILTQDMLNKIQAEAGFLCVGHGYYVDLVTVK
In short: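 His6-tagged protein was produced in E. coli BL21(DE3) and purified by nickel affinity. Titrations ran at 25 °C in 50 mM sodium phosphate pH 7.0, except bMLG, which used 10 mM HEPES pH 7.0. 20–100 µM protein in the cell received one 2 µL injection, then 24 × 10 µL of 2.5–4.0 mg/mL polysaccharide or 1–2 mM oligosaccharide, with stirring at 280 rpm. MLG Ka was converted from g/L assuming a hexasaccharide motif.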

SMILES | Ka (M^-1) / BoSGBPMLG-A (BoSGBPMLG-A; n fixed at 1) | Ka (M^-1) / BoSGBPMLG-B (BoSGBPMLG-B) | Ka (M^-1) / BoSGBPMLG-A (BoSGBPMLG-A)
OC[C@H]1O[C@@H](O[C@H]2[C@H](O)[C@@H](O)[C@H](O[C@H]3[C@H](O)[C@@H](O)[C@H](O[C@H]4[C@H](O)[C@@H](O)[C@H](O[C@H]5[C@H](O)[C@@H](O)[C@H](O[C@H]6[C@H](O)[C@@H](O)C(O)O[C@@H]6CO)O[C@@H]5CO)O[C@@H]4CO)O[C@@H]3CO)O[C@@H]2CO)[C@H](O)[C@@H](O)[C@@H]1O (stereo partly drawn) [Cellohexaose] | (3.39 ± 0.03) × 10^3 | (3.1 ± 0.06) × 10^3 | –
OC[C@H]1O[C@@H](O[C@H]2[C@H](O)[C@@H](O)[C@H](O[C@@H]3[C@@H](O)[C@H](O[C@H]4[C@H](O)[C@@H](O)[C@H](O[C@H]5[C@H](O)[C@@H](O)[C@H](O[C@H]6[C@H](O)[C@@H](CO)OC(O)[C@@H]6O)O[C@@H]5CO)O[C@@H]4CO)O[C@H](CO)[C@H]3O)O[C@@H]2CO)[C@H](O)[C@@H](O)[C@@H]1O (stereo partly drawn) [MLG6, G4G3G4G4G3G] | – | (3.16 ± 0.19) × 10^3 | (1.44 ± 0.04) × 10^4
OC[C@H]1O[C@@H](O[C@H]2[C@H](O)[C@@H](O)[C@H](O[C@H]3[C@H](O)[C@@H](O)[C@H](O[C@@H]4[C@@H](O)[C@H](O[C@H]5[C@H](O)[C@@H](O)[C@H](O[C@H]6[C@H](O)[C@@H](O)[C@H](O[C@H]7[C@H](O)[C@@H](CO)OC(O)[C@@H]7O)O[C@@H]6CO)O[C@@H]5CO)O[C@H](CO)[C@H]4O)O[C@@H]3CO)O[C@@H]2CO)[C@H](O)[C@@H](O)[C@@H]1O (stereo partly drawn) [MLG7, G4G4G3G4G4G3G] | – | (4.69 ± 0.13) × 10^3 | (4.51 ± 0.34) × 10^4
